Reference: ChEMBL document CHEMBL1157468, “Design, synthesis, and testing of non-nephrotoxic desazadesferrithiocin polyether analogues” (J Med Chem, 2008)

Key:
[1] = system: Plasma; test: Biodistribution in Sprague-Dawley rat plasma at 300 umol/kg, po after 1 hr; assay type: ADME, organism-based; conditions: in vivo
How it was run: (§1)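 Male Sprague–Dawley rats (250–350 g) got one 300 µmol/kg dose, po or sc. Vehicle was water or the monosodium salt (free acid plus 1 equiv NaOH). Three rats per time point were euthanized by CO2 at 1, 2 or 4 h. Plasma came from citrated cardiac blood; liver, kidney, heart and pancreas were removed. Drug levels were measured by HPLC with UV detection at 310 nm against linear calibration curves (detection limit 0.25 µM).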

[2] = system: Kidney; test: Biodistribution in Sprague-Dawley rat kidney assessed per gram tissue wet weight at 300 umol/kg, sc after 4 hrs; assay type: ADME, organism-based; conditions: in vivo
[3] = system: Rattus norvegicus; test: Iron-clearing efficiency in non-iron-overloaded Sprague-Dawley rat bile assessed as iron excretion at 300 umol/kg, po; assay type: functional
How it was run: (§2)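 Male Sprague–Dawley rats (400–450 g), not iron-loaded and bile duct-cannulated, got one dose of 50, 150 or 300 µmol/kg po, or 300 µmol/kg sc. Vehicle was water or the monosodium salt. Bile was collected every 3 h for 24 h and urine at 24 h. Iron was measured by atomic absorption. Efficiency was treated minus control iron excretion, divided by theoretical output (2:1 ligand:iron), as a percent; mean ± SEM.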

[4] = system: Liver; test: Biodistribution in Sprague-Dawley rat liver assessed per gram tissue wet weight at 300 umol/kg, po after 4 hrs; assay type: ADME, organism-based; conditions: in vivo; how it was run: as §1
[5] = system: Rattus norvegicus; test: Iron-clearing efficiency in non-iron-overloaded Sprague-Dawley rat at 50 umol/kg, po after 24 hrs relative to control; assay type: functional; how it was run: as §2
[6] = system: Rattus norvegicus; test: Iron-clearing efficiency in non-iron-overloaded Sprague-Dawley rat bile assessed as iron excretion at 50 umol/kg, po; assay type: functional; how it was run: as §2
[7] = system: Rattus norvegicus; test: Iron-clearing efficiency in non-iron-overloaded Sprague-Dawley rat at 150 umol/kg, po after 24 hrs relative to control; assay type: functional; how it was run: as §2
[8] = system: Plasma; test: Biodistribution in Sprague-Dawley rat plasma at 300 umol/kg, sc after 4 hrs; assay type: ADME, organism-based; conditions: in vivo
[9] = system: Kidney; test: Biodistribution in Sprague-Dawley rat kidney assessed per gram tissue wet weight at 300 umol/kg, po after 1 hr; assay type: ADME, organism-based; conditions: in vivo; how it was run: as §1
[10] = system: Pancreas; test: Biodistribution in Sprague-Dawley rat pancreas assessed per gram tissue wet weight at 300 umol/kg, sc after 4 hrs; assay type: ADME, organism-based; conditions: in vivo
[11] = system: Rattus norvegicus; test: Iron-clearing efficiency in non-iron-overloaded Sprague-Dawley rat at 300 umol/kg, sc after 24 hrs relative to control; assay type: functional; how it was run: as §2
[12] = system: Heart; test: Biodistribution in Sprague-Dawley rat heart assessed per gram tissue wet weight at 300 umol/kg, po after 2 hrs; assay type: ADME, organism-based; conditions: in vivo; how it was run: as §1
[13] = system: Plasma; test: Biodistribution in Sprague-Dawley rat plasma at 300 umol/kg, po after 2 hrs; assay type: ADME, organism-based; conditions: in vivo; how it was run: as §1
[14] = system: Plasma; test: Biodistribution in Sprague-Dawley rat plasma at 300 umol/kg, sc after 1 hr; assay type: ADME, organism-based; conditions: in vivo
[15] = system: Kidney; test: Biodistribution in Sprague-Dawley rat kidney assessed per gram tissue wet weight at 300 umol/kg, po after 2 hrs; assay type: ADME, organism-based; conditions: in vivo; how it was run: as §1
[16] = system: Sapajus apella; test: Iron-clearing efficiency in iron-overloaded Cebus apella at 150 umol/kg, sc after 2 days relative to control; assay type: functional
How it was run: (§3)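 Monkeys (Cebus apella, 3.5–4 kg) were iron-loaded to about 500 mg Fe/kg with iv iron dextran and rested at least 60 days. They then got one 150 µmol/kg dose, po or sc. Feces and urine were collected every 24 h from 4 days before to 5 days after dosing, and iron was measured by flame atomic absorption. Efficiency was the 2-day post-drug iron minus the 4-day pre-drug baseline, divided by theoretical output (2:1 ligand:iron); mean ± SEM.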

[17] = system: Kidney; test: Biodistribution in Sprague-Dawley rat kidney assessed per gram tissue wet weight at 300 umol/kg, sc after 2 hrs; assay type: ADME, organism-based; conditions: in vivo
[18] = system: Rattus norvegicus; test: Toxicity in non-iron-overloaded Sprague-Dawley rat assessed as survival at 384 umol/kg/day, po after 10 days by non-renal perfusion protocol; assay type: organism-based; conditions: in vivo, 240 h
How it was run: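 Non-iron-loaded male Sprague–Dawley rats (250–300 g) were fasted overnight and gavaged po once daily for 10 days at 384 µmol/kg/day. They were fed about 3 h postdose with 5 h food access, then fasted again. Survival was followed over the exposure. Euthanasia was 24 h after the last dose, with extensive tissue histopathology.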

[19] = system: Rattus norvegicus; test: Iron-clearing efficiency in non-iron-overloaded Sprague-Dawley rat bile assessed as iron excretion at 150 umol/kg, po; assay type: functional; how it was run: as §2
[20] = system: Rattus norvegicus; test: Nephrotoxicity in Sprague-Dawley rat assessed as heavy vacuolized renal tubules at […] for 7 days by renal perfusion studies; assay type: toxicity, organism-based; conditions: in vivo, 168 h, in the assay text read “237 umol/kg” for “273 umol/kg”
How it was run: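 Male Sprague–Dawley rats (200–250 g), fasted overnight, got 237 µmol/kg/dose po twice daily (474 µmol/kg/day) for 7 days and were fed about 3 h post-drug. Untreated age-matched rats were controls. One day post-drug, under pentobarbital, kidneys were perfusion-fixed with glutaraldehyde in Tyrode's buffer and embedded in TAAB. 500 nm sections were stained with toluidine blue and examined by light microscopy at 400×.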

[21] = system: Kidney; test: Biodistribution in Sprague-Dawley rat kidney assessed per gram tissue wet weight at 300 umol/kg, sc after 1 hr; assay type: ADME, organism-based; conditions: in vivo
[22] = system: Liver; test: Biodistribution in Sprague-Dawley rat liver assessed per gram tissue wet weight at 300 umol/kg, po after 1 hr; assay type: ADME, organism-based; conditions: in vivo; how it was run: as §1
[23] = system: Liver; test: Biodistribution in Sprague-Dawley rat liver assessed per gram tissue wet weight at 300 umol/kg, sc after 2 hrs; assay type: ADME, organism-based; conditions: in vivo
[24] = system: Rattus norvegicus; test: Iron-clearing efficiency in non-iron-overloaded Sprague-Dawley rat at 300 umol/kg, po after 24 hrs relative to control; assay type: functional; how it was run: as §2
[25] = system: Heart; test: Biodistribution in Sprague-Dawley rat heart assessed per gram tissue wet weight at 300 umol/kg, sc after 2 hrs; assay type: ADME, organism-based; conditions: in vivo
[26] = system: Heart; test: Biodistribution in Sprague-Dawley rat heart assessed per gram tissue wet weight at 300 umol/kg, sc after 1 hr; assay type: ADME, organism-based; conditions: in vivo
[27] = system: Pancreas; test: Biodistribution in Sprague-Dawley rat pancreas assessed per gram tissue wet weight at 300 umol/kg, sc after 2 hrs; assay type: ADME, organism-based; conditions: in vivo
[28] = system: Pancreas; test: Biodistribution in Sprague-Dawley rat pancreas assessed per gram tissue wet weight at 300 umol/kg, po after 1 hr; assay type: ADME, organism-based; conditions: in vivo; how it was run: as §1
[29] = system: Kidney; test: Biodistribution in Sprague-Dawley rat kidney assessed per gram tissue wet weight at 300 umol/kg, po after 4 hrs; assay type: ADME, organism-based; conditions: in vivo; how it was run: as §1
[30] = system: Liver; test: Biodistribution in Sprague-Dawley rat liver assessed per gram tissue wet weight at 300 umol/kg, sc after 1 hr; assay type: ADME, organism-based; conditions: in vivo
[31] = system: Sapajus apella; test: Iron-clearing efficiency in iron-overloaded Cebus apella at 150 umol/kg, po after 2 days relative to control; assay type: functional; how it was run: as §3
[32] = system: Heart; test: Biodistribution in Sprague-Dawley rat heart assessed per gram tissue wet weight at 300 umol/kg, po after 1 hr; assay type: ADME, organism-based; conditions: in vivo; how it was run: as §1
[33] = system: Pancreas; test: Biodistribution in Sprague-Dawley rat pancreas assessed per gram tissue wet weight at 300 umol/kg, po after 2 hrs; assay type: ADME, organism-based; conditions: in vivo; how it was run: as §1
[34] = system: Plasma; test: Biodistribution in Sprague-Dawley rat plasma at 300 umol/kg, sc after 2 hrs; assay type: ADME, organism-based; conditions: in vivo
[35] = system: Liver; test: Biodistribution in Sprague-Dawley rat liver assessed per gram tissue wet weight at 300 umol/kg, sc after 4 hrs; assay type: ADME, organism-based; conditions: in vivo
[36] = system: Liver; test: Biodistribution in Sprague-Dawley rat liver assessed per gram tissue wet weight at 300 umol/kg, po after 2 hrs; assay type: ADME, organism-based; conditions: in vivo; how it was run: as §1
[37] = system: Pancreas; test: Biodistribution in Sprague-Dawley rat pancreas assessed per gram tissue wet weight at 300 umol/kg, sc after 1 hr; assay type: ADME, organism-based; conditions: in vivo
[38] = system: Plasma; test: Biodistribution in Sprague-Dawley rat plasma at 300 umol/kg, po after 4 hrs; assay type: ADME, organism-based; conditions: in vivo; how it was run: as §1
[39] = system: Rattus norvegicus; test: Toxicity in non-iron-overloaded Sprague-Dawley rat assessed as survival at 63.3 umol/kg/day, po after 30 days by non-renal perfusion protocol; conditions: in vivo, 720 h
[40] = system: Heart; test: Biodistribution in Sprague-Dawley rat heart assessed per gram tissue wet weight at 300 umol/kg, sc after 4 hrs; assay type: ADME, organism-based; conditions: in vivo

Structure (SMILES): COCCOCCOCCOc1ccc(C2=N[C@@](C)(C(=O)O)CS2)c(O)c1
- Drug uptake [1]: 64 nmol/g
- Drug uptake [2]: 34 nmol/g
- Activity [3]: >95%
- Drug uptake [4]: 35 nmol/g
- Activity [5]: 21.7%
- Activity [6]: >95%
- Activity [7]: 11.2%
- Drug uptake [8]: 5 nmol/g
- Drug uptake [9]: 114 nmol/g
- Drug uptake [10]: 13 nmol/g
- Activity [11]: 8.7%
- Drug uptake [12]: 9 nmol/g
- Drug uptake [13]: 32 nmol/g
- Drug uptake [14]: 140 nmol/g
- Drug uptake [15]: 69 nmol/g
- Activity [16]: 30.4%
- Drug uptake [17]: 41 nmol/g
- Activity [18]: Non-toxic
- Activity [19]: >95%
- Activity [20]: Non-toxic
- Drug uptake [21]: 252 nmol/g
- Drug uptake [22]: 159 nmol/g
- Drug uptake [23]: 132 nmol/g
- Activity [24]: 5.5%
- Drug uptake [25]: 9 nmol/g
- Drug uptake [26]: 35 nmol/g
- Drug uptake [27]: 30 nmol/g
- Drug uptake [28]: 25 nmol/g
- Drug uptake [29]: 10 nmol/g
- Drug uptake [30]: 339 nmol/g
- Activity [31]: 25.4%
- Drug uptake [32]: 17 nmol/g
- Drug uptake [33]: 9 nmol/g
- Drug uptake [34]: 16 nmol/g
- Drug uptake [35]: 67 nmol/g
- Drug uptake [36]: 144 nmol/g
- Drug uptake [37]: 30 nmol/g
- Drug uptake [38]: 2 nmol/g
- Activity [39]: Non-toxic
- Drug uptake [40]: 5 nmol/g
